The values that follow come from ChEMBL document CHEMBL3098049, “Concise synthesis and biological evaluation of 2-Aroyl-5-amino benzo[b]thiophene derivatives as a novel class of potent antimitotic agents” (J Med Chem, 2013).

Data set [1] deals with HeLa. Description: Downregulation of Bcl-2 protein expression in human HeLa cells at 10 to 100 nM after 24 to 48 hrs by Western blot analysis. It is filed as functional, cell-based. The method, boiled down: (§1)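 HeLa cultures treated 24 or 48 h, washed in cold PBS, lysed 30 min at 0 °C, clarified at 15000g. 20 μg protein run on 7.5−15% gradient SDS-PAGE and blotted to PVDF. Primary antibodies 2 h at room temperature, peroxidase secondary 60 min, ECL detection. Membranes stripped and reprobed for β-actin as loading control.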
In general terms: Immunoblotting shows a protein as a band on a membrane.

Data set [2] has as its system HeLa. Description: Cell cycle arrest in human HeLa cells assessed as accumulation at G2/M phase after 24 hrs by propidium iodide staining-based flow cytometric analysis. Format: functional. A digest of the protocol:
(§2)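 HeLa cells (5 × 10⁵) treated for 24 h. Harvested, fixed in 70% ethanol chilled to 0 °C, then suspended in RNase with 0.1% Triton X-100. DNA stained with PI, analysed by flow cytometry as DNA-content histograms. Mean of three independent experiments.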

Data set [3] can be described thus: Cytotoxicity against human CEM/0 cells assessed as growth inhibition after 48 hrs by coulter counting analysis. Format: functional, cell-based. The conditions noted are these: CCRF-CEM.
Data set [4] deals with MNNG-HOS. Description: Antitumor activity against human MNNG-HOS cells xenografted in Balb/c-nu mouse assessed as tumor growth inhibition at 50 mg/kg, ip measured on day 18 relative to vehicle-treated control. Format: functional. As to conditions: HOS-TE85, ip, 432 h, route intraperitoneal, read-out: TGI. A digest of the protocol:
(§3)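 MNNG/HOS osteosarcoma cells grown to exponential phase, suspended in FBS-free MEM (10⁷ cells/mL), 0.1 mL injected into back hypodermis of nude mice. At ~100 mm³, 12 mice randomised to three groups (vehicle, CA-4P in isotonic saline, test in 5% DMSO/olive oil). 50 mg/kg ip at 0.01 mL/g on days 0, 3, 6, 9. Tumour volume and body weight tracked; tumours excised and weighed day 18; […].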
A general note: Xenograft models place foreign cells or tissue in a host animal.

Data set [5] deals with T1, Tubulin (Homo sapiens) (UniProt P68371+Q9H4B7+P0DPH7+P68366+Q13509+Q71U36+P04350+Q3ZCM7+P07437+P68363+Q9BQE3+Q6PEY2+Q13885+Q9BVA1+Q9BUF5). The experiment in a line: Displacement of [3H]-colchicine from tubulin (unknown origin) at 5 uM after 10 mins relative to control. Format: protein-complex assay.
Data set [6] has as its system HeLa. The experiment in a line: Cell cycle arrest in human HeLa cells assessed as accumulation at G2/M phase at 15 to 30 nM after 24 hrs by propidium iodide staining-based flow cytometric analysis relative to control. Format: functional. The method, boiled down:
as §2

The test system of data set [7] is Mus musculus. The experiment in a line: Toxicity in Balb/c-nu mouse xenografted with human MNNG-HOS cells assessed as change in body weight at 50 mg/kg, ip administered once every 3 days for 9 days measured after day 18. Format: organism-based. On the set-up: dose 50 mg/kg, route intraperitoneal. As to conditions: in vivo. The method, boiled down:
as §3

For data set [8], the system named is HUVEC. The experiment in a line: Cytotoxicity against HUVEC assessed as growth inhibition after 72 hrs by MTT assay. The conditions noted are these: Homo sapiens. Format: cell-based. The method, boiled down:
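HUVECs were detached with EDTA/trypsin at confluence, and only passages 1–6 were used. Cells were exposed to varying compound concentrations, and viability was read by MTT after 72 h. IC50 is the concentration reducing cell growth by 50%, as the mean of three independent experiments.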

Data set [9] concerns the target T1, Tubulin (Homo sapiens). The experiment in a line: Displacement of [3H]-colchicine from tubulin (unknown origin) at 1 uM after 10 mins relative to control. Format: protein-complex assay.
Data set [10] can be described thus: Inhibition of bovine brain tubulin polymerization preincubated for 15 mins followed by GTP addition measured for 20 mins by turbidometric analysis. On the set-up: species or system Bos taurus.
The test system of data set [11] is HeLa. Description: Induction of apoptosis in human HeLa cells assessed as caspase-9 cleavage at 10 to 100 nM after 24 to 48 hrs by Western blot analysis. It is filed as functional, cell-based. The method, boiled down: as §1
The subject of data set [12] is HeLa. Description: Induction of mitochondrial membrane depolarization in human HeLa cells at 15 to 250 nM by JC-1 staining-based fluorescence assay. It is filed as functional, cell-based. The conditions noted are these: TDE = time-dependent effect. A digest of the protocol:
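HeLa cells treated 24 or 48 h, then stained with JC-1. Cells with depolarised mitochondria quantified by flow cytometry. Mean of three independent experiments.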

Data set [13] is described as follows: Selectivity ratio of IC50 for HUVEC to IC50 for human Molt4/C8 cells. Format: ADME, cell-based. The conditions noted are these: HUVEC and Molt4/C8 cells, read-out: Ratio IC50.
Data set [14] is described as follows: Selectivity ratio of IC50 for HUVEC to IC50 for mouse FM3A/0 cells. Format: ADME, cell-based. As to conditions: HUVEC and FM3A/0 cells, read-out: Ratio IC50.
Data set [15] addresses T2, M-phase inducer phosphatase 3 (Homo sapiens) (UniProt P30307).
T2 sequence (whole entry): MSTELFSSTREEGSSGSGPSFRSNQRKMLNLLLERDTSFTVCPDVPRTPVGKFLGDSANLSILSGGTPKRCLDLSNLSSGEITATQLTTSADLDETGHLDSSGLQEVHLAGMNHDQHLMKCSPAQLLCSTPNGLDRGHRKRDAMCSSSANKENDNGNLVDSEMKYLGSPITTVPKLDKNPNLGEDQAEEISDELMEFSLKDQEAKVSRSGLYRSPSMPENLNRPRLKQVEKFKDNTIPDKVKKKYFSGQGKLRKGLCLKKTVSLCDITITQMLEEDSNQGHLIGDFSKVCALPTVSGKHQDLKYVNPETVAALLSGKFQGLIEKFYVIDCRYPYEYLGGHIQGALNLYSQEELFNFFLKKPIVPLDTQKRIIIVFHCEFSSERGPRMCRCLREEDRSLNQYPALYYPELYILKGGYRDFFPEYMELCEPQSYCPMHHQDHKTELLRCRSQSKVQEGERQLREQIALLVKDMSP
Description: Increase of cdc25c phosphorylation at Ser216 in human HeLa cells at 10 to 100 nM after 24 hrs by Western blot analysis. Format: cell-based. The method, boiled down:
as §1

Data set [16] deals with HeLa. Description: Induction of mitochondrial ROS generation in human HeLa cells after 24 to 48 hrs by H2-DCFDA staining-based flow cytometric analysis. Format: functional, cell-based. The method, boiled down:
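HeLa cells incubated 24 or 48 h with compound, stained with H₂-DCFDA, and intracellular ROS measured by flow cytometry. Mean of three independent experiments.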
In general terms: Flow cytometry measures light scatter and fluorescence of single cells or particles in a stream.

Data set [17] has as its target Cyclin-dependent kinase 1 (Homo sapiens) (UniProt P06493). The experiment in a line: Decrease of cdc2 protein phosphorylation at Tyr15 in human HeLa cells at 10 to 100 nM after 24 to 48 hrs by Western blot analysis. Format: cell-based. The method, boiled down: as §1
Data set [18] in a line: Cytotoxicity against human Molt4/C8 cells assessed as growth inhibition after 48 hrs by coulter counting analysis. It is filed as functional, cell-based. The conditions noted are these: MOLT-4, 48 h. A digest of the protocol:
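Cells suspended at (3−5) × 10⁵ cells/mL and mixed 1:1 with compound dilutions. Incubated 48 h at 37 °C, counted with a Coulter counter. IC₅₀ = concentration inhibiting proliferation by 50%. Mean of at least three independent experiments.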

The subject of data set [19] is HeLa. Description: Cytotoxicity against human HeLa cells assessed as growth inhibition after 48 hrs by coulter counting analysis. Format: functional, cell-based.
Data set [20] concerns the target T2, M-phase inducer phosphatase 3 (Homo sapiens). The experiment in a line: Increase of cdc25c phosphorylation at Ser216 in human HeLa cells at 10 to 100 nM after 48 hrs by Western blot analysis. Format: cell-based. A digest of the protocol:
as §1

Activity calls are given as the source filed them. The rule behind the calls is not given here.

Sequence of Cyclin-dependent kinase 1 (Homo sapiens) (P06493 whole entry, looked up): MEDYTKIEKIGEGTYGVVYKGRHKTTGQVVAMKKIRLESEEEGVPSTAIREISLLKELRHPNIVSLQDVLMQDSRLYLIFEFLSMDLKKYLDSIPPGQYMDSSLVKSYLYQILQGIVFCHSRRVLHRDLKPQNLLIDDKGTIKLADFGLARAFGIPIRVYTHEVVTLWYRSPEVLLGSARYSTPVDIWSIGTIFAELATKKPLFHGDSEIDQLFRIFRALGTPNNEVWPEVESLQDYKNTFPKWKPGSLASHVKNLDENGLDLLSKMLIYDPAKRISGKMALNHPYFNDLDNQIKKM

In the case of `COc1cc(C(=O)c2cc3cc(N)cc(OC)c3s2)cc(OC)c1OC`, the outcome in data set [1], in data set [11], in data set [15] and in [17] was Active. Moreover, the Activity entry is “Dose-dependent effect” in data set [2]; over 80% in [6]; “Non-toxic” in data set [7]; “tde” in data set [12]; “Dose-dependent effect” in data set [16]. Moreover, the IC50 (in general, the concentration at which inhibition is half-maximal) was 4.1 nM in data set [3]; 5500 nM in [8]; 520 nM in data set [10]; 2.6 nM in [18]; 8 nM in [19]. Also, the inhibition in vivo at 50 mg/kg in data set [4] stood at 62%. Besides, the inhibition (usually the change of the read-out against control, counted positive when it falls) turned out to be 97% in data set [5] and 89% in data set [9]. The selectivity ratio in data set [13] and in [14] was 460 each time. Besides, the result in [20] was inactive.
